Source: ChEMBL document CHEMBL1177676, “Synthesis and biological evaluation of cytotoxic activity of novel anthracene L-rhamnopyranosides” (Bioorg Med Chem, 2010)
pIC50: −log10 of the molar value. The source made the active and inactive calls. The calls are words filed in the database; no cut-off is given here.

What was measured:
KB = experiment: Cytotoxicity against human KB cells after 72 hrs by MTT assay; format: functional, cell-based
[1] = target: DNA topoisomerase 2-alpha (Homo sapiens) (UniProt P11388); experiment: Inhibition of DNA topoisomerase 2 alpha assessed as ATP-dependent decatenation of DNA in cell free system
HL-60 = experiment: Cytotoxicity against human HL60 cells after 72 hrs by MTT assay; format: functional, cell-based; details: HL-60, 72 h
How it was run: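 Leukemia cells seeded in 96-well plates and exposed in triplicate to graded compound concentrations for 72 h at 37 °C. Viability was read by MTT. IC50 was derived by the Logit method from at least three independent experiments.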

MDA-MB-231 = experiment: Cytotoxicity against human MDA-MB-231 cells after 72 hrs by MTT assay; format: functional, cell-based; details: MDA-MB-231, 72 h

DNA topoisomerase 2-alpha (Homo sapiens), sequence (P11388 whole entry): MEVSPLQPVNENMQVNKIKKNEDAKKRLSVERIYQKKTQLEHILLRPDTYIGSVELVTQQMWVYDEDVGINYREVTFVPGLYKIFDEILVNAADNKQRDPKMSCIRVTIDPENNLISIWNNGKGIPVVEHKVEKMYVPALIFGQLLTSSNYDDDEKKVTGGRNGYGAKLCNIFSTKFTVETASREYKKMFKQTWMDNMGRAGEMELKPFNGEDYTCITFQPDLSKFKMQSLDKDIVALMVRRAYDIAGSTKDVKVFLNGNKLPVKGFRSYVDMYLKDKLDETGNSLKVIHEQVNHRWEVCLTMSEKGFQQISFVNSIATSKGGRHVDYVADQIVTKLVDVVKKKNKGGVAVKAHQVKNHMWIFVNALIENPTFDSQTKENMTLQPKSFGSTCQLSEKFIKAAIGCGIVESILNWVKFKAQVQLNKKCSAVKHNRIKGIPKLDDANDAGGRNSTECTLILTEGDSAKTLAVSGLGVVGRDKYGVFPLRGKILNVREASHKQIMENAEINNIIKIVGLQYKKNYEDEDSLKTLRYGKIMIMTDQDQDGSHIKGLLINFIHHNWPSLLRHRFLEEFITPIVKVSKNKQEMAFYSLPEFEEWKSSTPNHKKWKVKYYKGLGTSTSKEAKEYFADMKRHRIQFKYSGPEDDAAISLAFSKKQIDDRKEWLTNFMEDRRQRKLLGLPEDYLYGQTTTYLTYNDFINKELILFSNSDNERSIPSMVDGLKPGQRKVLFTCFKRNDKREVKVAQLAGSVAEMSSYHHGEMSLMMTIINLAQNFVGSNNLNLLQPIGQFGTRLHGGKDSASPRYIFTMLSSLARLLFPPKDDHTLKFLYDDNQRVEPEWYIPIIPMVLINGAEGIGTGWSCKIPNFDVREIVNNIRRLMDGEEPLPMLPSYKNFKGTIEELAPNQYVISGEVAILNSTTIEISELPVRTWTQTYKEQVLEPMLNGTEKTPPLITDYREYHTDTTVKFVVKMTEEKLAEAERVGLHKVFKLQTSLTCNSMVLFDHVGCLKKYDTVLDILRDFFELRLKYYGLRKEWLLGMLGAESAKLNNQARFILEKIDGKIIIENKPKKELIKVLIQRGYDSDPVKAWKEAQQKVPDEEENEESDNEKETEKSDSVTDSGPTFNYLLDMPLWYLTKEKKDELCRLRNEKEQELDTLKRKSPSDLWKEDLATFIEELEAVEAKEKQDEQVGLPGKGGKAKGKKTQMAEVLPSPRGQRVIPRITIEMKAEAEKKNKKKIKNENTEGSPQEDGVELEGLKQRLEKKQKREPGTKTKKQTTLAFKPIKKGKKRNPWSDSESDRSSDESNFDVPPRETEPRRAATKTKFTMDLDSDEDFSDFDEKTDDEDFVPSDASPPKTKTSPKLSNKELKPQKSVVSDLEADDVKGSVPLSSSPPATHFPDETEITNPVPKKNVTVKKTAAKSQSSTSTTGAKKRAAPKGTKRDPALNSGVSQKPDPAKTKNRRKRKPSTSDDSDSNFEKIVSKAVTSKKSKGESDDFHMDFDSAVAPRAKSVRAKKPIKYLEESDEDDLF

Row | Structure (SMILES) | pIC50 (KB) | inhibition [1] | pIC50 (HL-60) | pIC50 (MDA-MB-231)
1 | CC(=O)O[C@@H]1[C@@H](O)[C@@H](O)[C@H](Oc2cc(O)c3c(c2)C(=O)c2cc(C)cc(O)c2C3=O)O[C@H]1C | < 4.70 | Active | < 4.70 | 5.10
2 | CC(=O)O[C@@H]1[C@@H](O[C@@H]2O[C@@H](C)[C@H](O)[C@@H](OC(C)=O)[C@H]2OC(C)=O)[C@H](C)O[C@@H](Oc2cc(O)c3c(c2)C(=O)c2cc(C)cc(O)c2C3=O)[C@@H]1OC(C)=O | 5.08 | Active | 4.93 | < 4.70
3 | CCCC(=O)O[C@@H]1[C@@H](O)[C@H](C)O[C@@H](Oc2cc(O)c3c(c2)C(=O)c2cc(C)cc(O)c2C3=O)[C@@H]1OC(=O)CCC | < 4.70 |  | < 4.70 | < 4.70
4 | CC(=O)O[C@@H]1[C@@H](O)[C@H](C)O[C@@H](Oc2cc(O)c3c(c2)C(=O)c2cc(C)cc(O)c2C3=O)[C@@H]1OC(C)=O | 5.96 | Active | 5.44 | < 4.70
5 | Cc1cc(O)c2c(c1)C(=O)c1cc(O)cc(O)c1C2=O [EMODIN] | < 4.70 |  | < 4.70 | < 4.70
6 | CC(=O)Oc1cc(C)cc2c1C(=O)c1c(OC(C)=O)cc(O[C@@H]3O[C@@H](C)[C@H](OC(C)=O)[C@@H](OC(C)=O)[C@H]3OC(C)=O)cc1C2OC(C)=O (mixture of isomers) | 5.96 | Active | 5.82 | 5.77
7 | CC(=O)O[C@@H]1[C@@H](OC(C)=O)[C@@H](O)[C@H](Oc2cc(O)c3c(c2)C(=O)c2cc(C)cc(O)c2C3=O)O[C@H]1C | < 4.70 |  | < 4.70 | 5.92
8 | CC(=O)OC1c2cc(C)cc(O)c2C(=O)c2c(O)cc(O[C@@H]3O[C@@H](C)[C@H](O)[C@@H](OC(C)=O)[C@H]3OC(C)=O)cc21 (mixture of isomers) | 6.52 |  | 6.10 | 6.40
9 | COc1cc(C)cc2c1C(=O)c1c(OC)cc(O[C@@H]3O[C@@H](C)[C@H](O)[C@@H](OC(C)=O)[C@H]3OC(C)=O)cc1C2=O | < 4.70 |  | < 4.70 | < 4.70
10 | CC(=O)O[C@@H]1[C@@H](O)[C@@H](OC(C)=O)[C@H](Oc2cc(O)c3c(c2)C(=O)c2cc(C)cc(O)c2C3=O)O[C@H]1C | < 4.70 |  | < 4.70 | < 4.70
